{"data": "Assay results from different studies", "target": "Glycogen synthase kinase-3 alpha (GSK3A, Homo sapiens, UniProt P49840)", "note": "Each line is one published result; the experiments were not run side by side."}
{"SMILES": "COc1cnc(Nc2cccc(S(N)(=O)=O)c2)nc1N1CCN(c2ccccc2)CC1", "read-out": "binding", "technique": "competition with immobilised ligand", "concentration": "1 µM", "remaining binding [%]": 99}
{"SMILES": "F[C@@H]1CCN(c2nccc(-c3cnn4ncccc34)n2)C1", "read-out": "binding", "concentration": "1 µM", "remaining binding [%]": 100}
{"SMILES": "COc1ccc2c(O[C@@H]3C[C@H]4C(=O)N[C@]5(C(=O)O)CC5/C=C\\CCCCC[C@H](NC(=O)OC5CCCC5)C(=O)N4C3)cc(-c3csc(NC(=O)C(C)C)n3)nc2c1C (some centres unmarked)", "read-out": "cell-free assay", "technique": "competition with immobilised ligand", "concentration": "1 µM", "remaining binding [%]": 100}
{"SMILES": "Cc1cnn2ncc(-c3ccnc(N(C)C)n3)c2c1", "read-out": "binding", "concentration": "1 µM", "remaining binding [%]": 96}
{"SMILES": "O=C(NCCCN1CCOCC1)c1ccc(Nc2nccc(-c3cc4ccccc4s3)n2)cc1", "read-out": "binding", "technique": "competition with immobilised ligand", "concentration": "1 µM", "remaining binding [%]": 92}
{"SMILES": "O=C(Nc1cccnn1)N1CCC(=Cc2cccc(Oc3ccc(C(F)(F)F)cn3)c2)CC1", "read-out": "cell-free assay", "technique": "competition with immobilised ligand", "concentration": "1 µM", "remaining binding [%]": 100}
{"SMILES": "O=C(Nc1c[nH]nc1C(=O)NC1CCNCC1)c1cc(F)cc(F)c1", "read-out": "binding", "technique": "competition with immobilised ligand", "concentration": "1 µM", "remaining binding [%]": 14}
{"SMILES": "C=CC(=O)N1CCC(C(=O)NCC(=O)N2CCN(c3nc(-c4cnc(N)nc4C(F)F)nc(N4CCOCC4)n3)CC2)CC1", "read-out": "binding", "technique": "competition with immobilised ligand", "concentration": "1 µM", "remaining binding [%]": 92}
{"SMILES": "O=C(NCc1ncc(C(F)(F)F)cc1Cl)c1ccc2c(c1)C1(CCS(=O)(=O)CC1)[C@H](C1CC1)N2S(=O)(=O)c1ccc(F)cc1", "read-out": "cell-free assay", "technique": "competition with immobilised ligand", "concentration": "1 µM", "remaining binding [%]": 100}
{"SMILES": "N[C@H]1CCN(c2nccc(-c3cnn4ncccc34)n2)C1", "read-out": "binding", "concentration": "1 µM", "remaining binding [%]": 86}
{"SMILES": "FC(F)(F)Oc1cccc(-c2cnc3ccc(-c4ccncc4)nn23)c1", "read-out": "cell-free assay", "technique": "competition with immobilised ligand", "concentration": "5 µM", "remaining binding [%]": 44}
{"SMILES": "O=C(c1ccc(Nc2ncc(Cl)c(-c3ccc(Cl)s3)n2)cc1)N1CCC(N2CCCC2)CC1", "read-out": "binding", "technique": "competition with immobilised ligand", "concentration": "1 µM", "remaining binding [%]": 22}
{"SMILES": "COc1ncc2cc3ccccc3nc2c1C#N", "read-out": "cell-free assay", "technique": "competition with immobilised ligand", "concentration": "5 µM", "remaining binding [%]": 94}
{"SMILES": "CN(CCCC(F)(F)F)c1nccc(-c2cnn3ncccc23)n1", "read-out": "binding", "concentration": "1 µM", "remaining binding [%]": 100}
{"SMILES": "Cc1nc(C2CCN(C(=O)c3ccc(OC(F)(F)F)cc3N)CC2)c2ncc(N3CCN(C)CC3)cc2n1", "read-out": "cell-free assay", "technique": "competition with immobilised ligand", "concentration": "1 µM", "remaining binding [%]": 85}
{"SMILES": "O=C(c1ccc(Nc2ncc(Cl)c(-c3cc4ccccc4s3)n2)cc1)N1CCC(N2CCCC2)CC1", "read-out": "binding", "technique": "competition with immobilised ligand", "concentration": "1 µM", "remaining binding [%]": 11}
{"SMILES": "COCCOc1nc(-c2ccc(Cl)nc2)nc2c1CN(C(=O)c1ncn3ccccc13)CC2", "read-out": "cell-free assay", "technique": "competition with immobilised ligand", "concentration": "0.1 µM", "remaining binding [%]": 100}
{"SMILES": "Nc1ncc2c(n1)-c1c([nH]c3ccc(C#CC4CC4)cc13)CCCC2", "read-out": "binding", "technique": "competition with immobilised ligand", "concentration": "1 µM", "remaining binding [%]": 57}
{"SMILES": "CN(C)C(=O)Cn1cc(-c2nc([C@@](C)(c3ccc(-c4cnc(N)nc4)cc3)C3CC3)no2)cn1", "read-out": "cell-free assay", "technique": "competition with immobilised ligand", "concentration": "1 µM", "remaining binding [%]": 100}
{"SMILES": "C[C@H]1CCN(c2nccc(-c3cnn4ncccc34)n2)C1", "read-out": "binding", "concentration": "1 µM", "remaining binding [%]": 85}
